From ChEMBL document CHEMBL4308878, “Discovery of covalent enzyme inhibitors using virtual docking of covalent fragments” (Bioorg Med Chem Lett, 2019) come the findings set out here.

For assay [1], the target named is T1, Cathepsin B (Homo sapiens, UniProt P07858). Put plainly: Inhibition of cathepsin B (unknown origin) using Z-Arg-Arg-AMC as substrate after 5 mins by fluorimetric method.
Assay [2] addresses T1, Cathepsin B. Put plainly: Inhibition of cathepsin B (unknown origin) assessed as ratio of Kinact to Ki using Z-Arg-Arg-AMC as substrate after 5 mins by fluorimetric method.
The target of assay [3] is T2, Procathepsin L (Homo sapiens, UniProt P07711). Put plainly: Inhibition of cathepsin L (unknown origin) using Z-Phe-Arg-AMC as substrate after 5 mins by fluorimetric method.
Assay [4] addresses T2, Procathepsin L. Put plainly: Inhibition of cathepsin L (unknown origin) assessed as ratio of Kinact to Ki using Z-Phe-Arg-AMC as substrate after 5 mins by fluorimetric method.
Target sequence in this assay (P07711 114-333 limits assumed): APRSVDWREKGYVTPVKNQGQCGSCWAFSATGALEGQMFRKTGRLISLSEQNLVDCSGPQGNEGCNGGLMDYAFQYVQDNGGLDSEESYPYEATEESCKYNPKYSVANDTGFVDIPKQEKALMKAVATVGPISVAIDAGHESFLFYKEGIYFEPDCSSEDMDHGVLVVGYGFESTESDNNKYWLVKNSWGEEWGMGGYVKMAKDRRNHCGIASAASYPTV
The target in assay [5] is T2, Procathepsin L. Put plainly: Inhibition of human liver cathepsin L using Z-FR-AMC as substrate measured at 1 min interval for 20 mins followed by every 15 mins for 2 hrs by fluorescence assay.
Assay [6] deals with T2, Procathepsin L. Put plainly: Inhibition of human liver cathepsin L assessed as ratio of Kinact to Ki using Z-FR-AMC as substrate measured at 1 min interval for 20 mins followed by every 15 mins for 2 hrs by fluorescence assay.
Target sequence in this assay (P07711 114-333 limits assumed): as above
The target in assay [7] is T2, Procathepsin L. Put plainly: Competitive inhibition of human liver cathepsin L using Z-FR-AMC as substrate measured at 1 min interval for 20 mins followed by every 15 mins for 2 hrs by fluorescence assay.
Assay [8] has as its target T1, Cathepsin B. Put plainly: Inhibition of human liver cathepsin B using Z-Arg-Arg-AMC as substrate measured at 1 min interval for 20 mins followed by every 15 mins for 2 hrs by fluorescence assay.
Assay [9] concerns the target T1, Cathepsin B. Put plainly: Inhibition of human liver cathepsin B using Z-Arg-Arg-AMC as substrate preincubated for 60 mins followed by substrate addition and measured at 1 min interval for 20 mins consecutively at every 15 mins for 2 hrs by fluorescence assay.
The target in assay [10] is T3, Calpain-1 catalytic subunit (Homo sapiens) (UniProt P07384).
T3 sequence (whole entry): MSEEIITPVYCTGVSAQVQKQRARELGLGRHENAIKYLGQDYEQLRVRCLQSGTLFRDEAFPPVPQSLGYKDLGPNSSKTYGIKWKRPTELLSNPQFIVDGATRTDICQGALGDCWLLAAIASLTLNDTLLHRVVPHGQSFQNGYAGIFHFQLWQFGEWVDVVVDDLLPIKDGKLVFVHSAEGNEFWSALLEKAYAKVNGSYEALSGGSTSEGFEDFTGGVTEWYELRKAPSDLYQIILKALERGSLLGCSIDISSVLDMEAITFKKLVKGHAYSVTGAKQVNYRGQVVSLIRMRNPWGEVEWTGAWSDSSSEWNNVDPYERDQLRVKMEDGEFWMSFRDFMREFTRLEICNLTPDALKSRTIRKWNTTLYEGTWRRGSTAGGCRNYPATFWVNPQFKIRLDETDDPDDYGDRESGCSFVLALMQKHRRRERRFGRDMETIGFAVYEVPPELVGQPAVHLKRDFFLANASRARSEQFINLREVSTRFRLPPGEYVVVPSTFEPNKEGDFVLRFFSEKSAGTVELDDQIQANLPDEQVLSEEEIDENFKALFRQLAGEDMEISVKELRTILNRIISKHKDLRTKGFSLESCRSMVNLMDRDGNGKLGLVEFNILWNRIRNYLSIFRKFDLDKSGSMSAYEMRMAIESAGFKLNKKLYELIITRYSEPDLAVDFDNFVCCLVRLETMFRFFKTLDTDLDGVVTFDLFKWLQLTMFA
Put plainly: Inhibition of human calpain1 using Suc-Leu-Tyr-AMC as substrate measured at 1 min interval for 20 mins followed by every 15 mins for 2 hrs by fluorescence assay.

Assay [11] has as its target T3, Calpain-1 catalytic subunit (Homo sapiens). Put plainly: Inhibition of human calpain1 using Suc-Leu-Tyr-AMC as substrate preincubated for 60 mins followed by substrate addition and measured at 1 min interval for 20 mins consecutively at every 15 mins for 2 hrs by fluorescence assay.
Assay [12] deals with T4, Ubiquitin carboxyl-terminal hydrolase 8 (Homo sapiens) (UniProt P40818).
T4 sequence (whole entry): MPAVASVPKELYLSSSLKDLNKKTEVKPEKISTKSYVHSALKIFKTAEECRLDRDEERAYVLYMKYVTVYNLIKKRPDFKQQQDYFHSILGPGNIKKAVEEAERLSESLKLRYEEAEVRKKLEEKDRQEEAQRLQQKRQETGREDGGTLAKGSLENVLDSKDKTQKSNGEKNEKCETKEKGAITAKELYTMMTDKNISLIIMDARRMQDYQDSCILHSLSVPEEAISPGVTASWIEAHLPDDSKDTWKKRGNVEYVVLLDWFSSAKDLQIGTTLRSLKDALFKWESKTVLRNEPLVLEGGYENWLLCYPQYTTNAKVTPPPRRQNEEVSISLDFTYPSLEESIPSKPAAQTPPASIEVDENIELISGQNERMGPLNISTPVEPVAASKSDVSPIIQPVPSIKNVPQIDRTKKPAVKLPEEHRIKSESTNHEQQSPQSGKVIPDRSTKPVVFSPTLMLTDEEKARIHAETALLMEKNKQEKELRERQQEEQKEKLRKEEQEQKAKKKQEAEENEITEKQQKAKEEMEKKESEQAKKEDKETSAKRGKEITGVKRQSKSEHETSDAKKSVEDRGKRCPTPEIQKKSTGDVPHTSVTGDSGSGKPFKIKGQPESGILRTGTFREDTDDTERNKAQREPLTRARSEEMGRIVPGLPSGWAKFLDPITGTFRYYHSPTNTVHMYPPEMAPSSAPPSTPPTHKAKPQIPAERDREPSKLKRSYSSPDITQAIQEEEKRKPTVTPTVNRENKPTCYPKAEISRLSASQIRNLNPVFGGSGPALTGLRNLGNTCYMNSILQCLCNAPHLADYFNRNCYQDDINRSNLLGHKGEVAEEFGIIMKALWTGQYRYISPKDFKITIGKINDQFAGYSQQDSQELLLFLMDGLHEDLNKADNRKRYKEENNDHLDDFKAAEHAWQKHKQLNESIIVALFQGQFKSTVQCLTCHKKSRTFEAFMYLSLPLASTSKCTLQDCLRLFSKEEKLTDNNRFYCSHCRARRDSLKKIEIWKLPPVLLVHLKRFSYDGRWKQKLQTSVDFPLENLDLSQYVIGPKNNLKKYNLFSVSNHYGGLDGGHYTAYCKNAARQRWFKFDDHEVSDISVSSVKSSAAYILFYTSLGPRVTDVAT
Put plainly: Inhibition of recombinant USP8 catalytic domain (unknown origin) using Ubiquitin-Lys-TAMRA as substrate measured at 6 mins interval for 4 hrs by fluorescence assay.

Assay [13] addresses T4, Ubiquitin carboxyl-terminal hydrolase 8 (Homo sapiens). Put plainly: Inhibition of recombinant USP8 catalytic domain (unknown origin) using Ubiquitin-Lys-TAMRA as substrate preincubated for 60 mins followed by substrate addition and measured at 6 mins interval for 4 hrs by fluorescence assay.
Assay [14] deals with T2, Procathepsin L. Put plainly: Irreversible inhibition of human liver cathepsin L at 50 uM using Z-FR-AMC as substrate preincubated for 3 hrs followed by compound washout measured by gel filtration assay. The method in brief:
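Cathepsin L (10 nM) was preincubated with inhibitor (50 μM), then passed through a gel-filtration spin column to remove free compound. Flow-through aliquots were assayed for recovery of enzyme activity at several time points.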
Target sequence in this assay (P07711 114-333 limits assumed): as the sequence (P07711 114-333 limits assumed) above

Calls of active or inactive are those of the source. The calls are words filed in the database; no cut-off is given here.

As for `O=C(N[C@H](/C=C/S(=O)(=O)c1ccccc1)CCc1ccccc1)[C@H](Cc1cc(I)c(O)c(I)c1)NC(=O)N1CCOCC1`, the Ki on Cathepsin B [1] came to 0.34 µM; on Procathepsin L [3], 0.72 µM. In addition, the Kinact at Cathepsin B [1] was found to be 0.36 s⁻¹; at Procathepsin L [3], 0.28 s⁻¹. For the same molecule, the Ratio at Cathepsin B [2] was determined as 1.06e+06 M⁻¹ s⁻¹; at Procathepsin L [4], 389000 M⁻¹ s⁻¹.
At Procathepsin L [5], `C[C@@H](Oc1ccc(Br)cc1Br)C(=O)NC/C=C/S(C)(=O)=O` came in with a Ki of 146 µM and a Kinact of 0.0006 s⁻¹.
`O=C(N[C@H](/C=C/S(=O)(=O)c1ccccc1)CCc1ccccc1)[C@H](Cc1ccccc1)NC(=O)N1CCOCC1`: the figures for the Ki on Cathepsin B [1] and on Procathepsin L [3] were 11 µM and 1 µM, respectively. In addition, the values for the Kinact at Cathepsin B [1] and on Procathepsin L [3] were 0.17 s⁻¹ and 0.24 s⁻¹, respectively. The Ratio stood at 15500 M⁻¹ s⁻¹ at Cathepsin B [2] and 240000 M⁻¹ s⁻¹ on Procathepsin L [4].
Consider `CS(=O)(=O)/C=C/CNC(=O)COc1ccc(Br)cc1Br`, for which the Ratio at Procathepsin L [6] was 5 M⁻¹ s⁻¹. Further, the affinity at Procathepsin L [7] corresponds to a Ki of 59 µM. On Procathepsin L [7], the Kinact is 0.0003 s⁻¹. Also, the inhibition entry (at Cathepsin B [8]; on Cathepsin B [9]; in assay [10]; in assay [11]; in assay [12]; in assay [13]) was “inactive” each time. Besides, the inhibition result at Procathepsin L [14] was “Active”.

In general, Ki refers to a measure of affinity in units of concentration, obtained from inhibition or displacement.
